Bioassay records as filed in PubChem BioAssay.
Only some compounds are listed: those with a hit (about 0.55% of all), similar ones and a draw of the others.
V1aR counter – agonists of human V1a receptor, primary screen, counter-screen for OXTR agonist project, fluorescence, CHO-V1R cells; Vasopressin V1a receptor (Homo sapiens), P37288; Fluo-8 calcium fluorescence, agonist mode; 0% DMSO, 100% 3 nM vasopressin; activation, % at 3 µM; 0.25% of 320,000 active;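 active = activation above the mean activation of all tested compounds plus 3 SD, per screening run, cut at about 20% in these data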;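 also: signal is peak over basal fluorescence ratio across a 100 second FLIPR read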
TRPML3 ag – human TRPML3 channel agonists, primary screen, cell-based, HEK293 TRPML3-YFP, Fluo-8 calcium fluorescence, 3 µM. Mucolipin-3 (Homo sapiens), Q8TDD5. 100% = the carbachol control signal. activation, % at 3 µM. 0.29% of 220,000 active;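 active = activation above its plate's cutoff, the mean activation of the plate's test wells plus 3 SD, cut at about 12% in these data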
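system = HEK293 cells stably carrying human TRPML3-YFP | doses = one concentration, 3 µM nominal, 0.3% DMSO | timing = dye loading 1 h 37 °C then 30 min ambient, 125 s read | detection = Fluo-8 calcium dye fluorescence, ex 470-495, em 515-575 nm | benchmarks = high control carbachol 87 µM, low control DMSO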
zfTRPN1 agonist – zebrafish TRPN1 channel agonists, primary screen, cell-based, HEK293, calcium fluorescence; activation, % at 3 µM; 0.18% of 220,000 active; AID 1424, 2008; HEK293 zebrafish TRPN1-YFP, Fluo-8 calcium fluorescence; 100% = response to 87 µM carbachol; transient receptor potential cation channel N1 (TRPN1/NompC), Danio rerio;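 active = activation above its plate's cutoff, the mean activation of test wells on that plate plus 3 SD, cut at about 19% in these data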
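Control set: carbachol 87 µM as high control, DMSO as low control; system: HEK293 stable line with zebrafish TRPN1-YFP; read-out: % activation versus carbachol response; detection: intracellular calcium fluorescence with Fluo-8; doses: single test compound dose, 3 µM nominal, 0.3% DMSO; schedule: dye 1 h 37 °C plus 30 min RT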
OXTR agonist – human OXTR agonists, primary screen, fluorescence, CHO-OTR cells, Fluo-8 calcium | AID 2435, 2010 | 0.32% of 320,000 active | Fluo-8 calcium fluorescence; normalized: DMSO 0%, oxytocin 100% | activation, % at 3 µM;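 active = activation above the mean of all tested compounds plus 3 SD, cutoff set per screening run, cut at about 20% in these data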;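 also: peak over basal fluorescence ratio from a 100 s FLIPR kinetic read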
Target sequence (P30559 whole entry, looked up): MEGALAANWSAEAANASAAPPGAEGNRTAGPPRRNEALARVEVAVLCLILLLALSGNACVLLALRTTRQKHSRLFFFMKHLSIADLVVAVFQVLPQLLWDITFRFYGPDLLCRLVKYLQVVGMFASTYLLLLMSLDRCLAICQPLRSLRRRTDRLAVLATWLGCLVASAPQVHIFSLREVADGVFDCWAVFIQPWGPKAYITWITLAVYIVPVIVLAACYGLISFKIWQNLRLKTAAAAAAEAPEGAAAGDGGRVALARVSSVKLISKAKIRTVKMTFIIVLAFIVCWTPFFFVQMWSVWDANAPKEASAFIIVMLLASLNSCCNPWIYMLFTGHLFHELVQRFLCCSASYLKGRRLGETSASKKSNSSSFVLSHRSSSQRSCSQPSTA
OXTR potentiator – human OXTR potentiators, primary screen, fluorescence, CHO-OTR cells, Fluo-8 calcium. Oxytocin receptor (Homo sapiens), P30559. Fluo-8 calcium fluorescence, potentiator mode; 0% = oxytocin EC15, 100% = EC100. activation, % at 3 µM. 0.061% of 320,000 active;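 active = activation above that plate's cutoff, the mean activation of tested compounds plus 3 SD, cut at about 6.6% in these data, passing the limit was not always enough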
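Measured by – Fluo-8 calcium dye fluorescence · Test system – human OTR in CHO cells · Dosing – one concentration, 3.0 µM compound · Controls – EC15 oxytocin alone as 0%, 75 nM oxytocin as 100% · Evaluation – normalized max/min fluorescence ratio, % activation · Timing – 6 min pre-incubation, 100 s read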
TRPN1 ag 2 – zebrafish TRPN1 channel agonists, counter-screen for TRPML3 agonist project, cell-based, HEK293 TRPN1-YFP, Fluo-8 calcium; shares compounds with TRPML3 ag; Fluo-8 calcium fluorescence; scaled: carbachol wells 100%, DMSO wells 0%; activation, % at 3 µM; 10% of 310 active; AID 1525, 2009;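 active = mean activation over replicates above a set limit taken from the earlier TRPN1 channel primary screen, cut at about 19% in these data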
TRPML3 confirm – human TRPML3 channel agonists, confirmation, cell-based, HEK293 TRPML3-YFP, Fluo-8 calcium, triplicate; 80% of 310 active; AID 1526, 2009; shares compounds with TRPML3 ag; Fluo-8 calcium fluorescence; 100% set by carbachol, 0% by DMSO; activation, % at 3 µM;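 active = activation above a set limit derived from the earlier primary screen, cut at about 12% in these data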
Hits are given with their value; 0 = inactive; - = no result given.

SMILES	V1aR counter	TRPML3 ag	zfTRPN1 agonist	OXTR agonist	OXTR potentiator	TRPN1 ag 2	TRPML3 confirm
Nc1cccc(N2C(=O)c3cccc4c(N)ccc(c34)C2=O)c1	47	-	-	28	0	-	-
Cc1sc(NC(=O)C2C3CCC(C3)C2C(=O)O)c(C(N)=O)c1-c1ccc(C(C)(C)C)cc1 (configuration not stated)	0	18.1	0	0	0	0	0
Cc1ccc(S(=O)(=O)N(C)c2ccccc2)cc1	0	16.6	0	0	0	0	0
CN(C)S(=O)(=O)c1cc([N+](=O)[O-])ccc1N1CCCCCC1	0	16.0	0	0	0	0	14.5
CCc1ccccc1NC(=O)C(Cc1ccccc1)c1nn[nH]n1 (configuration not stated)	0	-	-	0	0	-	-
CN(C)Cc1c(O)ccc2ccccc12	0	0	0	0	0	-	-
CC1=CC(C)(C)N(C(=O)CN2C(=O)c3ccccc3C2=O)c2ccccc21	0	67	0	0	0	0	92
O=C(COC(=O)c1cc(S(=O)(=O)N2CCCC2)ccc1O)Nc1ccc(S(=O)(=O)N2CCOCC2)cc1	0	0	0	0	0	-	-
O=S(=O)(Nc1ccccc1N1CCCCC1)c1ccc(Cl)s1	0	139.3	0	0	0	0	109.5
O=S(=O)(c1ccc2ccccc2c1)N1CCCCC1	0	16	0	0	0	0	12
O=C(CSc1nc(=O)[nH]c2c1CCCC2)Nc1cc(C(F)(F)F)cc(C(F)(F)F)c1	0	-	-	0	0	-	-
Cc1cc(N2CCOCC2)nc(NCc2ccccc2)n1	0	15.9	0	0	0	20.7	15.2
Cc1ccc(S(=O)(=O)NC(CC(C)C)C(=O)N2CCN(C/C=C/c3ccccc3)CC2)cc1 (configuration not stated)	0	-	-	0	0	-	-
CCOc1ccc(NC(=O)c2ccccc2NS(=O)(=O)c2ccc(F)cc2)c([N+](=O)[O-])c1	0	15.4	0	0	0	0	34.1
Cc1cccc(N2C(=O)c3cccc4c(N)ccc(c34)C2=O)c1	139	-	-	172	0	-	-
Cc1ccc(S(=O)(=O)Nc2cc(C(F)(F)F)ccc2N2CCOCC2)c(C)c1	0	48	0	0	0	0	102
O=C(Cc1ccc(Cl)c(Cl)c1)Nc1ccccc1N1CCOCC1	0	51.4	0	0	0	0	66.8
Cc1ccc(NC(=O)c2ccc(Cl)c(N3C(=O)C=CC3=O)c2)cc1	0	0	0	0	0	-	-
Cc1cc(C)cc(NC(=O)CCn2ccnc2)c1	0	-	-	0	0	-	-
Cc1ccc(S(=O)(=O)N(C)c2ccc(OCC(=O)Nc3nnc(C4CC4)s3)cc2)cc1	-	44	0	-	-	0	53
O=C(COC(=O)c1ccc(F)cc1Cl)NC1CCS(=O)(=O)C1 (configuration not stated)	0	-	-	0	0	-	-
COc1ccccc1Nc1nc(-c2ccccc2)nc2ccccc12	0	0	0	0	0	-	-
Cc1ccc(C2(C)NC(=O)N(CC(=O)Nc3ccc4c(c3)OCO4)C2=O)cc1 (configuration not stated)	0	0	0	0	0	-	-
CSc1nc2ccccc2nc1N(C)S(=O)(=O)c1ccc(C)cc1	0	21.0	0	0	0	0	25.9
CCOC(=O)c1cc(-c2ccccc2)n(CCC(=O)N2CCN(c3ccccn3)CC2)c1C	0	0	0	0	0	-	-
Cc1cccc(C(=O)NNC(=O)c2ccc(Br)cc2)c1	0	0	0	0	0	-	-
S=C(NCCCc1ccccc1)Nc1ccccc1Cl	0	0	145	0	0	-	-
